The record followed here is ChEMBL document CHEMBL3526048, “In vitro metabolism of rivoglitazone, a novel peroxisome proliferator-activated receptor γ agonist, in rat, monkey, and human liver microsomes and freshly isolated hepatocytes” (Drug Metab Dispos, 2011).

Common to all, as to assay type: ADME
In one data set the target is Cytochrome P450 2C9 (Homo sapiens, UniProt P11712). Description: Activity of human CYP2C9 expressed in microsomes isolated from baculovirus infected insect cell assessed as enzyme-mediated 5-hydroxy-5-(4-((6-methoxy-1-methyl-1H-benzo[d]imidazol-2-yl)methoxy)benzyl)thiazolidine-2,4-dione formation at 20 uM after 2 hrs by radio-HPLC/LC-MS/MS analysis in presence of NADPH-generating system and NADPH-generating system/SAM.

The target of another data set is Cytochrome P450 2C19 (Homo sapiens, UniProt P33261). Description: Activity of human CYP2C19 expressed in microsomes isolated from baculovirus infected insect cell assessed as enzyme-mediated 3-(4-((6-methoxy-1-methyl-1H-benzo[d]imidazol-2-yl)methoxy)phenyl)-2-(methylsulfinyl)propanamide formation at 20 uM after 2 hrs by radio-HPLC/LC-MS/MS analysis in presence of NADPH-generating system/SAM.

For a further data set, the target named is Cytochrome P450 3A4 (Homo sapiens, UniProt P08684). Description: Activity of human CYP3A4 expressed in microsomes isolated from baculovirus infected insect cell assessed as enzyme-mediated 5-(4-((6-methoxy-1H-benzo[d]imidazol-2-yl)methoxy)benzyl)thiazolidine-2,4-dione formation at 20 uM after 2 hrs by radio-HPLC/LC-MS/MS analysis in presence of NADPH-generating system and NADPH-generating system/SAM.

Data set [1] deals with T1, UDP-glucuronosyltransferase 1A10 (Homo sapiens, UniProt Q9HAW8).
T1 sequence (Q9HAW8 whole entry): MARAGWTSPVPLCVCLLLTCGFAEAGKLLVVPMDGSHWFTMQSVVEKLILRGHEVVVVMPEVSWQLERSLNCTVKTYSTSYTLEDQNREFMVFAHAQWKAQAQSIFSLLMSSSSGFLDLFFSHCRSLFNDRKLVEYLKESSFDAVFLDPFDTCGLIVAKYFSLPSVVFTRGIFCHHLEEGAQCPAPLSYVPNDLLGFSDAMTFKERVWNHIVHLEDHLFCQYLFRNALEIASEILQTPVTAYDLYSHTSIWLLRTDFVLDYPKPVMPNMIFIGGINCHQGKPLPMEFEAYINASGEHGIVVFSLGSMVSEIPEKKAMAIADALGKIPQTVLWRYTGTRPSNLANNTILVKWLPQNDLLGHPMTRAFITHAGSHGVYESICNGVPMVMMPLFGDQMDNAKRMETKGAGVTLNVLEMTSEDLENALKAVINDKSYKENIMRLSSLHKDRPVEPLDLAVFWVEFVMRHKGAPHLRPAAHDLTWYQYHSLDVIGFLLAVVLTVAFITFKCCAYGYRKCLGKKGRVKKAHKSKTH
Description: Activity of human UGT1A10 expressed in microsomes isolated from baculovirus infected insect cell assessed as enzyme-mediated 2-mercapto-3-(4-((6-methoxy-1-methyl-1H-benzo[d]imidazol-2-yl)methoxy)phenyl)propanoic acid formation at 20 uM after 4 hrs by radio-HPLC/LC-MS/MS analysis in presence of UDPGA. An outline of the steps: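 Alamethicin (50 μg/mg protein, 15 min on ice) pretreated expressed human UGT microsomes (1 mg/ml protein) from baculovirus-infected insect cells. Incubation with [¹⁴C]rivoglitazone (20 μM) in 100 mM Tris-HCl (pH 7.5) with 10 mM MgCl₂, started by 5 mM UDPGA, 4 h at 37°C with shaking. UGT insect-cell control supersomes were run alongside. Acetonitrile stop, concentrated supernatant analysed by radio-HPLC, LC-MS and LC-MS/MS.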

For data set [2], the target named is T2, UDP-glucuronosyltransferase 1A8 (Homo sapiens, UniProt Q9HAW9).
T2 sequence (Q9HAW9 whole entry): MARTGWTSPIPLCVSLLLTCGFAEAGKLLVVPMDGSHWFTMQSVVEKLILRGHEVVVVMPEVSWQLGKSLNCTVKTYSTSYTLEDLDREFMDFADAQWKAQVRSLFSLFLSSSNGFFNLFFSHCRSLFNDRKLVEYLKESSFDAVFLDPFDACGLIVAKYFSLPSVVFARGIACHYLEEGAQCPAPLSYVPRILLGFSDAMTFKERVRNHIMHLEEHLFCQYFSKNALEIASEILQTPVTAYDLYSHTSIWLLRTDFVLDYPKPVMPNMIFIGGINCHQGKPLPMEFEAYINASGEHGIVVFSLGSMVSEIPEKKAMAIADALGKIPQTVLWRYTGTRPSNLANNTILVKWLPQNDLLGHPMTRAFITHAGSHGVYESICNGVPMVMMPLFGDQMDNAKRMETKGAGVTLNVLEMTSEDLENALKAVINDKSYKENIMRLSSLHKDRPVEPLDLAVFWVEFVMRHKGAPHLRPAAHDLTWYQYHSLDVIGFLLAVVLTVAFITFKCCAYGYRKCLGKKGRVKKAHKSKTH
Description: Activity of human UGT1A8 expressed in microsomes isolated from baculovirus infected insect cell assessed as enzyme-mediated 2-mercapto-3-(4-((6-methoxy-1-methyl-1H-benzo[d]imidazol-2-yl)methoxy)phenyl)propanoic acid formation at 20 uM after 4 hrs by radio-HPLC/LC-MS/MS analysis in presence of UDPGA.

For a further data set, the target named is Cytochrome P450 3A5 (Homo sapiens, UniProt P20815). Description: Activity of human CYP3A5 expressed in microsomes isolated from baculovirus infected insect cell assessed as enzyme-mediated compound formation treated with [14C]-rivoglitazone at 20 uM after 2 hrs by radio-HPLC/LC-MS/MS analysis in presence of NADPH-generating system. In a few lines: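 cDNA-expressed human CYP3A5 in baculovirus-insect-cell microsomes (1 mg/ml protein) was incubated with [¹⁴C]rivoglitazone (20 μM) in 50 mM potassium phosphate (pH 7.4) or 100 mM Tris-HCl (pH 7.5). NADPH-generating system: 2 mM NADP⁺, 20 mM glucose 6-phosphate, 2 units/ml G6PDH, 10 mM MgCl₂. Incubation ran 2 h at 37°C with shaking; insect-cell control supersomes served as control. Acetonitrile stop, supernatant concentrated, then radio-HPLC, LC-MS and LC-MS/MS.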
Sequence of Cytochrome P450 3A5 (P20815 whole entry): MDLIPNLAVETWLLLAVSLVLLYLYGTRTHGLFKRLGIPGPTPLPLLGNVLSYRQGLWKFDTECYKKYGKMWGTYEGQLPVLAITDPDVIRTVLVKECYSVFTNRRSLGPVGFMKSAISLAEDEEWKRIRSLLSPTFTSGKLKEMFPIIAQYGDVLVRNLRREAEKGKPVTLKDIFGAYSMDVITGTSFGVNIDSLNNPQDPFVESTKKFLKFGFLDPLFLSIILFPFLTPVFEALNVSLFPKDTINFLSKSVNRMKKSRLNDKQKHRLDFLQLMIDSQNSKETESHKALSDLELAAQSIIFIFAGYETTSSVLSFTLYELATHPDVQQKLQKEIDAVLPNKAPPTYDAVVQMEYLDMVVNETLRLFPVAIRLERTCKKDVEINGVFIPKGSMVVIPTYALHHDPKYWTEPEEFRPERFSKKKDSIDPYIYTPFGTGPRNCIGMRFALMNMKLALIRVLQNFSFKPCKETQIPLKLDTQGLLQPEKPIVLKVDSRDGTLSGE

Sequence of Cytochrome P450 2C9 (P11712 whole entry): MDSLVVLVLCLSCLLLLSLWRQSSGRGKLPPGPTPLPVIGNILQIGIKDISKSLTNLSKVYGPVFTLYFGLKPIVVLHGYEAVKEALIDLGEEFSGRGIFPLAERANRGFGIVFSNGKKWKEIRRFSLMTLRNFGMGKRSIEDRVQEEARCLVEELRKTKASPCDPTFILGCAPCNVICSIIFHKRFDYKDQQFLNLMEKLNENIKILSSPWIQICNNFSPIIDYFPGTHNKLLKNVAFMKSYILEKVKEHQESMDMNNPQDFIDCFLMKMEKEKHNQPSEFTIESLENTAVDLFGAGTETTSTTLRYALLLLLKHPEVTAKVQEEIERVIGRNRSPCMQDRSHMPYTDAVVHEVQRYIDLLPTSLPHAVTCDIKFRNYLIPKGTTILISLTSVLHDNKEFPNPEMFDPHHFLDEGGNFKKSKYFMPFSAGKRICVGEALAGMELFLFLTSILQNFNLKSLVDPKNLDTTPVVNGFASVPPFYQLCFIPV
Sequence of Cytochrome P450 2C19 (P33261 whole entry): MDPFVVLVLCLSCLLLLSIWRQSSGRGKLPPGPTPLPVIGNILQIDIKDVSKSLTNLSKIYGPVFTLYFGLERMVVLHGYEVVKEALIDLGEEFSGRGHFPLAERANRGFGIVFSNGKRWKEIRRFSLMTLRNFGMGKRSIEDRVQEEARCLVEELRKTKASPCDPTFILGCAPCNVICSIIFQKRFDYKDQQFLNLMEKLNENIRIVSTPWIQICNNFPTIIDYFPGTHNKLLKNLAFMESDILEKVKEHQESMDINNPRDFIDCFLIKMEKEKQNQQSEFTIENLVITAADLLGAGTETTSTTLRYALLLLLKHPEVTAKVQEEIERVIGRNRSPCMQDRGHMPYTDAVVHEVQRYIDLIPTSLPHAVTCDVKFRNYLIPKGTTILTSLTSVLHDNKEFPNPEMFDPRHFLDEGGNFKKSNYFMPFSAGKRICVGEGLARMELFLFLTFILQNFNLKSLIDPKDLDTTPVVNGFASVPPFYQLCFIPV
Sequence of Cytochrome P450 3A4 (P08684 whole entry): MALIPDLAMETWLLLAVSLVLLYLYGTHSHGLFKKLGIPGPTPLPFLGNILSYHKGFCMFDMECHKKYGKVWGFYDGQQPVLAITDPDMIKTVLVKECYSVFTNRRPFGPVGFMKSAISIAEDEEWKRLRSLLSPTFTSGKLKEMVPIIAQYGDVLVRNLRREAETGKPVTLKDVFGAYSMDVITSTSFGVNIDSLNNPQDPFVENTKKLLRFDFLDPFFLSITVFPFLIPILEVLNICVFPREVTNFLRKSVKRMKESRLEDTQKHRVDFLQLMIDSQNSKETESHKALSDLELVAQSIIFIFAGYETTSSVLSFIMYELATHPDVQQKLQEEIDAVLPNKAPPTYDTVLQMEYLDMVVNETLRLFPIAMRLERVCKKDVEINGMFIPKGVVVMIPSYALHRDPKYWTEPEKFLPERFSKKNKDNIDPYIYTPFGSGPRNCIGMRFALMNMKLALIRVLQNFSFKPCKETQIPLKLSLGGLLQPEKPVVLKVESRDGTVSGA

On to `COc1ccc2nc(COc3ccc(C[14CH]4SC(=O)NC4=O)cc3)n(C)c2c1.Cl` (racemic), for which the Drug metabolism result is listed as “metabolite_detected” on Cytochrome P450 2C9; “metabolite_not_detected” at Cytochrome P450 2C19; “metabolite_detected” at Cytochrome P450 3A4; “metabolite_not_detected” in data set [1]; “metabolite_not_detected” in data set [2].
Regarding `COc1ccc2nc(COc3ccc(CC(S)C(=O)O)cc3)n(C)c2c1` (stereo unspecified), the Drug metabolism entry at Cytochrome P450 3A5 is “metabolite_detected”.
